Experimental data from ChEMBL document CHEMBL3627653, “Synthesis and biological evaluation of spiro[cyclopropane-1,3'-indolin]-2'-ones as potential anticancer agents” (Bioorg Med Chem Lett, 2015).
The source made the active and inactive calls. No cut-off for these calls is given here.

Tests used:
[1] = test system: MCF7; assay: Anticancer activity against human MCF7 cells; assay type: functional
How it was run: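 Human MCF-7 breast cancer cells exposed to compound for 48 h. The IC50 (50% inhibitory concentration) is reported as the average of three individual experiments.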

[2] = test system: DU-145; assay: Reduction in mitochondrial membrane potential in human DU145 cells assessed as cell level at Q1-upper right quadrant at 3 uM incubated for 48 hrs by JC1 dye staining based flow cytometry (reference value: 95.1%); assay type: functional; set-up: scale not given: the % may be the effect or the level left
How it was run: (§1)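 After 48 h exposure at 1.5 or 3 μM, DU-145 cells were stained with JC-1 to track loss of mitochondrial membrane potential (ΔΨm) and read on a FACScan flow cytometer. Untreated control and nocodazole (1.5 μM) were run alongside.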

[3] = test system: DU-145; assay: Induction of apoptosis in human DU145 cells assessed as early apoptotic cells level at 3 uM incubated for 48 hrs by Annexin V-FITC and propidium iodide staining based flow cytometry (reference value: 4.73%); assay type: functional
[4] = test system: HT-29; assay: Anticancer activity against human HT-29 cells assessed as reduction in cell viability incubated for 48 hrs by MTT assay; assay type: functional, cell-based; settings: HT-29, 48 h
[5] = test system: DU-145; assay: Induction of apoptosis in human DU145 cells assessed as necrotic cells level at 3 uM incubated for 48 hrs by Annexin V-FITC and propidium iodide staining based flow cytometry (reference value: 3.56%); assay type: functional
[6] = test system: DU-145; assay: Anticancer activity against human DU145 cells assessed as reduction in cell viability incubated for 48 hrs by MTT assay; assay type: functional, cell-based; settings: DU-145, 48 h
[7] = test system: DU-145; assay: Induction of cell cycle arrest in human DU145 cells assessed as accumulation at G0/G1 phase at 3 uM incubated for 48 hrs by propidium iodide staining based flow cytometry (reference value: 79.81%); assay type: functional
[8] = test system: DU-145; assay: Reduction in mitochondrial membrane potential in human DU145 cells at 3 uM incubated for 48 hrs by JC1 dye staining based flow cytometry; assay type: functional, cell-based; how it was run: as §1
[9] = test system: DU-145; assay: Reduction in mitochondrial membrane potential in human DU145 cells assessed as cell level at Q1-upper left quadrant at 3 uM incubated for 48 hrs by JC1 dye staining based flow cytometry (reference value: 1.6%); assay type: functional; set-up: scale not given: the % may be the effect or the level left; how it was run: as §1
[10] = test system: A549; assay: Anticancer activity against human A549 cells assessed as reduction in cell viability incubated for 48 hrs by MTT assay; assay type: functional, cell-based; settings: A549, 48 h
[11] = test system: DU-145; assay: Reduction in mitochondrial membrane potential in human DU145 cells assessed as cell level at Q1-upper right quadrant at 1.5 uM incubated for 48 hrs by JC1 dye staining based flow cytometry (reference value: 95.1%); assay type: functional; set-up: scale not given: the % may be the effect or the level left; how it was run: as §1
[12] = test system: DU-145; assay: Anticancer activity against human DU145 cells; assay type: functional, cell-based
[13] = test system: DU-145; assay: Induction of cell cycle arrest in human DU145 cells assessed as accumulation at G0/G1 phase at 1.5 uM incubated for 48 hrs by propidium iodide staining based flow cytometry (reference value: 79.81%); assay type: functional
[14] = test system: DU-145; assay: Reduction in mitochondrial membrane potential in human DU145 cells assessed as cell level at Q1-lower right quadrant at 3 uM incubated for 48 hrs by JC1 dye staining based flow cytometry (reference value: 3.1%); assay type: functional; set-up: scale not given: the % may be the effect or the level left; how it was run: as §1
[15] = test system: DU-145; assay: Induction of cell cycle arrest in human DU145 cells assessed as accumulation at subG1 phase at 1.5 uM incubated for 48 hrs by propidium iodide staining based flow cytometry (reference value: 9.12%); assay type: functional
[16] = test system: DU-145; assay: Induction of apoptosis in human DU145 cells assessed as viable cells level at 3 uM incubated for 48 hrs by Annexin V-FITC and propidium iodide staining based flow cytometry (reference value: 87.88%); assay type: functional
[17] = test system: DU-145; assay: Induction of cell cycle arrest in human DU145 cells assessed as accumulation at subG1 phase at 3 uM incubated for 48 hrs by propidium iodide staining based flow cytometry (reference value: 9.12%); assay type: functional
[18] = test system: DU-145; assay: Induction of apoptosis in human DU145 cells assessed as early apoptotic cells level at 1.5 uM incubated for 48 hrs by Annexin V-FITC and propidium iodide staining based flow cytometry (reference value: 4.73%); assay type: functional
[19] = test system: DU-145; assay: Induction of apoptosis in human DU145 cells assessed as necrotic cells level at 1.5 uM incubated for 48 hrs by Annexin V-FITC and propidium iodide staining based flow cytometry (reference value: 3.56%); assay type: functional
[20] = test system: DU-145; assay: Induction of apoptosis in human DU145 cells assessed as increase in caspase-3 levels level at 1.5 and 3 uM incubated for 48 hrs by ELISA method; assay type: functional
How it was run: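 Caspase-3 levels measured in DU-145 cells after 48 h treatment at 1.5 and 3 μM and expressed relative to untreated control. Data are mean ± SD of two experiments each run in triplicate; significance set at P < 0.005 versus control.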

[21] = test system: DU-145; assay: Reduction in mitochondrial membrane potential in human DU145 cells assessed as cell level at Q1-upper left quadrant at 1.5 uM incubated for 48 hrs by JC1 dye staining based flow cytometry (reference value: 1.6%); assay type: functional; set-up: scale not given: the % may be the effect or the level left; how it was run: as §1
[22] = test system: DU-145; assay: Induction of cell cycle arrest in human DU145 cells assessed as accumulation at S phase at 3 uM incubated for 48 hrs by propidium iodide staining based flow cytometry (reference value: 1.74%); assay type: functional
[23] = test system: MCF7; assay: Anticancer activity against human MCF7 cells assessed as reduction in cell viability incubated for 48 hrs by MTT assay; assay type: functional, cell-based; settings: MCF7, 48 h
[24] = test system: DU-145; assay: Induction of apoptosis in human DU145 cells assessed as late apoptotic cells level at 3 uM incubated for 48 hrs by Annexin V-FITC and propidium iodide staining based flow cytometry (reference value: 3.83%); assay type: functional
[25] = test system: DU-145; assay: Induction of apoptosis in human DU145 cells assessed as viable cells level at 1.5 uM incubated for 48 hrs by Annexin V-FITC and propidium iodide staining based flow cytometry (reference value: 87.88%); assay type: functional
[26] = test system: DU-145; assay: Induction of apoptosis in human DU145 cells assessed as late apoptotic cells level at 1.5 uM incubated for 48 hrs by Annexin V-FITC and propidium iodide staining based flow cytometry (reference value: 3.83%); assay type: functional
[27] = test system: HeLa; assay: Anticancer activity against human HeLa cells assessed as reduction in cell viability incubated for 48 hrs by MTT assay; assay type: functional, cell-based
[28] = test system: DU-145; assay: Reduction in mitochondrial membrane potential in human DU145 cells at 1.5 uM incubated for 48 hrs by JC1 dye staining based flow cytometry; assay type: functional, cell-based; how it was run: as §1
[29] = test system: DU-145; assay: Induction of cell cycle arrest in human DU145 cells assessed as accumulation at G2/M phase at 3 uM incubated for 48 hrs by propidium iodide staining based flow cytometry (reference value: 6.51%); assay type: functional
[30] = test system: DU-145; assay: Reduction in mitochondrial membrane potential in human DU145 cells assessed as cell level at Q1-lower left quadrant at 3 uM incubated for 48 hrs by JC1 dye staining based flow cytometry (reference value: 0.1%); assay type: functional; set-up: scale not given: the % may be the effect or the level left; how it was run: as §1
[31] = test system: DU-145; assay: Reduction in mitochondrial membrane potential in human DU145 cells assessed as cell level at Q1-lower right quadrant at 1.5 uM incubated for 48 hrs by JC1 dye staining based flow cytometry (reference value: 3.1%); assay type: functional; set-up: scale not given: the % may be the effect or the level left; how it was run: as §1
[32] = test system: HEK293; assay: Cytotoxic activity against human HEK293 cells assessed as reduction in cell viability incubated for 48 hrs by MTT assay; assay type: cell-based; settings: HEK293, 48 h
[33] = test system: DU-145; assay: Induction of cell cycle arrest in human DU145 cells assessed as accumulation at S phase at 1.5 uM incubated for 48 hrs by propidium iodide staining based flow cytometry (reference value: 1.74%); assay type: functional
[34] = test system: DU-145; assay: Induction of cell cycle arrest in human DU145 cells assessed as accumulation at G2/M phase at 1.5 uM incubated for 48 hrs by propidium iodide staining based flow cytometry (reference value: 6.51%); assay type: functional
[35] = test system: DU-145; assay: Reduction in mitochondrial membrane potential in human DU145 cells assessed as cell level at Q1-lower left quadrant at 1.5 uM incubated for 48 hrs by JC1 dye staining based flow cytometry (reference value: 0.1%); assay type: functional; set-up: scale not given: the % may be the effect or the level left; how it was run: as §1

| GI50 [1] [nM] | Compound | Activity [2] [%] | Activity [3] [%] | IC50 [4] [nM] | Activity [5] [%] | IC50 [6] [nM] | Activity [7] [%] | Activity [11] [%] | Activity [13] [%] | Activity [15] [%] | Activity [18] [%] | Activity [19] [%] | Activity [21] [%] | Activity [25] [%] | Activity [26] [%] | Activity [28] | Activity [31] [%] | Activity [33] [%] | Activity [34] [%] | Activity [35] [%] | other results |
| --- | --- | --- | --- | --- | --- | --- | --- | --- | --- | --- | --- | --- | --- | --- | --- | --- | --- | --- | --- | --- | --- |
| 2130 | CC(=O)N1C(=O)[C@]2(Sc3ncccc3C(=O)N2c2ccccc2)c2cc(Br)ccc21 | – | – | – | – | – | – | – | – | – | – | – | – | – | – | – | – | – | – | – | – |
| 2600 | CN1O[C@@]2(C[C@@H]1c1ccccc1)C(=O)Nc1ccccc12 | – | – | – | – | – | – | – | – | – | – | – | – | – | – | – | – | – | – | – | – |
| – | CCOC(=O)[C@H]1[C@H](C(=O)c2ccccc2)C12C(=O)Nc1ccccc12 (relative stereo) | 85.1 | 22.15 | 3890 | 10.74 | 2080 | 4.03 | 89.7 | 2.11 | 7.77 | 56.01 | 0.62 | 2.9 | 4.19 | 78.52 | Active | 6.6 | 16.58 | 2.27 | 0.8 | Activity [8]: Active; Activity [9]: 2.2%; IC50 [10]: 5.12 µM; IC50 [12]: 2080 nM; Activity [14]: 11.1%; Activity [16]: 17.66%; Activity [17]: 84.93%; fold change (FC) [20]: 2; Activity [22]: 70.57%; IC50 [23]: 3.98 µM; Activity [24]: 10.12%; IC50 [27]: 7.5 µM; Activity [29]: 8.93%; Activity [30]: 1.6%; IC50 [32]: 64.6 µM |
| – | CCOC(=O)[C@H]1[C@H](C(=O)c2ccc(C)cc2)C12C(=O)Nc1ccc(Br)cc12 (relative stereo) | 84.1 | 22.98 | 1870 | 11.5 | 1860 | 3.4 | 88.1 | 1.35 | 8.8 | 57.28 | 3.41 | 3.1 | 2.74 | 66.31 | Active | 7.5 | 26.17 | 2.1 | 1.1 | Activity [8]: Active; Activity [9]: 2.1%; IC50 [10]: 4.56 µM; Activity [14]: 12%; Activity [16]: 17%; Activity [17]: 85.57%; fold change (FC) [20]: 2; Activity [22]: 64.01%; IC50 [23]: 3.63 µM; Activity [24]: 18.78%; IC50 [27]: 16.1 µM; Activity [29]: 3.16%; Activity [30]: 1.8%; IC50 [32]: 79.4 µM |
| – | COC(=O)Nc1nc2cc(C(=O)c3cccs3)ccc2[nH]1 [NOCODAZOLE] | – | – | – | – | – | – | 87.5 | 57.63 | 9.25 | 9.52 | 3.92 | 2.8 | 81.21 | 5.35 | Active | 8.3 | 5.61 | 26.59 | 1.4 | – |
